We go through 21 compounds from ChEMBL document CHEMBL1154662, “alphavbeta3 Integrin-targeting Arg-Gly-Asp (RGD) peptidomimetics containing oligoethylene glycol (OEG) spacers” (J Med Chem, 2009).

The target of test [1] is Integrin alpha-IIb/beta-3 (Homo sapiens, UniProt P05106+P08514). In words: Inhibition of human integrin alpha2b beta3 receptor by fibrinogen competitive binding assay. In kind it is protein-complex assay. The gist of the method:
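Platelet αIIbβ3, affinity-purified, adsorbed at 1 μg/mL in Tris buffer (2 mM CaCl2, 1 mM MgCl2 and MnCl2, pH 7.5) for 1 h at room temperature, then blocked with 1% albumin. Exposed 30 min to excess biotinylated fibrinogen with varied compound levels. Detection used anti-biotin–alkaline phosphatase and p-nitrophenyl phosphate, read at 405 nm. IC50 derived from at least two pooled dose-response experiments.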

For another test, the species on record is Homo sapiens. In words: Selectivity index, ratio of IC50 for human integrin alpha2b beta3 receptor to IC50 for human integrin alphav beta3 receptor.
A further test addresses Integrin alpha-V/beta-3 (Homo sapiens, UniProt P05106+P06756). In words: Inhibition of human integrin alphav beta3 receptor by biotinylated vitronectin competitive binding assay. It counts as protein-complex assay. An outline of the steps:
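Placenta-derived human αvβ3 adsorbed at 500 ng/mL in Tris buffer (2 mM CaCl2, 1 mM MgCl2 and MnCl2, pH 7.5), 1 h RT, then blocked with 1% albumin. Incubated 30 min with excess biotinylated vitronectin plus graded compound. Bound ligand detected with anti-biotin–alkaline phosphatase and p-nitrophenyl phosphate at 405 nm. IC50 taken from pooled dose-response curves of at least two experiments.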

For the next test, the system named is HOP. In words: Inhibition of HOP cell adhesion on vitronectin coated plate by colorimetric method. In kind it is functional, cell-based. To be noted: Homo sapiens. The gist of the method: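 HOP cells (bone marrow stromal, second subculture) preincubated 1 h at 37 °C with compound (10-4 to 10-12 M final) in serum-free IMDM, then 100 μL of 32000 cells/mL seeded on wells coated with human plasma vitronectin (5 μg/mL); adhesion 30 min at 37 °C. Adherent cells read via p-nitrophenyl N-acetyl β-D-glucosaminide hydrolysis, 405 nm. Expressed as absorbance ratio to untreated cells; ≥2 experiments, n = 6 wells.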

Structures are written as SMILES. Active and inactive are the calls of the source. The calls are words filed in the database; no cut-off is given here.

Usually IC50 stands for the concentration at which inhibition is half-maximal. Higher therefore signals lower potency. Turning to `COCCOCCOCCOCC(=O)Nc1cc(C[C@H](NS(=O)(=O)c2cccc(C(F)(F)F)c2)C(=O)O)ccc1OCCCCNc1cc(C)ccn1`, the IC50 in test [1] came out at 61 nM; on Integrin alpha-V/beta-3, 0.5 nM. Also, the Ratio IC50 in the test listed under Homo sapiens stood at 122.

In the case of `Nc1cc(C[C@H](NS(=O)(=O)c2cccc(C(F)(F)F)c2)C(=O)O)ccc1OCCCCc1ccc2c(n1)NCCC2`, the IC50 in test [1] was determined as 355 nM; on Integrin alpha-V/beta-3, 1.1 nM. Moreover, the Ratio IC50 in the test filed under Homo sapiens is 323.

With `NCCCOc1ccc(C[C@H](NS(=O)(=O)c2cccc(C(F)(F)F)c2)C(=O)O)cc1N`, the IC50 in test [1] was determined as 429 nM; on Integrin alpha-V/beta-3, 138 nM. Further, in the test filed under Homo sapiens, the Ratio IC50 turned out to be 3.1.

Take `Nc1cc(C[C@H](NS(=O)(=O)c2cccc(C(F)(F)F)c2)C(=O)O)ccc1OCCCNC1=NCCCN1`: the Ratio IC50 in the test listed under Homo sapiens was determined as 5.5.

As for `Cc1ccnc(NCCCCOc2ccc(C[C@H](NS(=O)(=O)c3cccc(C(F)(F)F)c3)C(=O)O)cc2N)c1`, the IC50 was 106 nM in test [1] and 0.6 nM on Integrin alpha-V/beta-3. Further, in the test filed under Homo sapiens, the Ratio IC50 worked out at 177. Moreover, the result in the test on HOP was Active.

On to `Cc1ccnc(NCCCCOc2ccc(C[C@H](NS(=O)(=O)c3cccc(C(F)(F)F)c3)C(=O)O)cc2NC(=O)COCCOCCOCCN)c1`, for which the IC50 was found to be 28 nM in test [1] and 0.9 nM on Integrin alpha-V/beta-3. Besides, the Ratio IC50 in the test filed under Homo sapiens came to 31.

For `CC(=O)Nc1cc(C[C@H](NS(=O)(=O)c2cccc(C(F)(F)F)c2)C(=O)O)ccc1OCCCCNc1cc(C)ccn1`, the IC50 in test [1] came to 38 nM; at Integrin alpha-V/beta-3, 0.7 nM. In addition, the Ratio IC50 in the test listed under Homo sapiens was 54.

On to `N=C(N)NCCCOc1ccc(C[C@H](NS(=O)(=O)c2cccc(C(F)(F)F)c2)C(=O)O)cc1N`, for which the Ratio IC50 in the test listed under Homo sapiens was found to be 3.5.

With `NCCCCOc1ccc(C[C@H](NS(=O)(=O)c2cccc(C(F)(F)F)c2)C(=O)O)cc1N`, the values for the IC50 (in test [1]; on Integrin alpha-V/beta-3) were 154 nM and 428 nM, respectively. Besides, the Ratio IC50 in the test filed under Homo sapiens was determined as 0.35.

For the compound `N=C(N)NCCCCOc1ccc(C[C@H](NS(=O)(=O)c2cccc(C(F)(F)F)c2)C(=O)O)cc1N`, the half-inhibitory concentration (IC50) in test [1] was found to be 7.3 nM; at Integrin alpha-V/beta-3 it was 1.7 nM. The Ratio IC50 in the test filed under Homo sapiens is 4.3.

Consider `Cc1ccnc(NCCCCOc2ccc(C[C@H](NS(=O)(=O)c3cccc(C(F)(F)F)c3)C(=O)O)cc2NC(=O)COCCOCCOCCOCCOCCOCCN)c1`, for which the values for the IC50 (in test [1]; on Integrin alpha-V/beta-3) were 38 nM and 0.8 nM, respectively. Besides, in the test filed under Homo sapiens, the Ratio IC50 was found to be 47.

As for `Nc1cc(C[C@H](NS(=O)(=O)c2cccc(C(F)(F)F)c2)C(=O)O)ccc1OCCCCNc1ccccn1`, the values for the IC50 (in test [1]; on Integrin alpha-V/beta-3) were 70 nM and 1.4 nM, respectively. The Ratio IC50 in the test listed under Homo sapiens came to 50.

With `CC(=O)Nc1cc(C[C@H](NS(=O)(=O)c2cccc(C(F)(F)F)c2)C(=O)O)ccc1OCCCc1ccc2c(n1)NCCC2`, the IC50 in test [1] came to 71 nM; at Integrin alpha-V/beta-3, 0.6 nM. For the same compound, in the test listed under Homo sapiens, the Ratio IC50 stood at 118. In the test with HOP, the outcome was Active.

For the compound `NC(N)=NCCCOc1ccc(C[C@H](NS(=O)(=O)c2cccc(C(F)(F)F)c2)C(=O)O)cc1N`, the IC50 in test [1] came to 27 nM; on Integrin alpha-V/beta-3 it was 7.6 nM.

As for `Nc1cc(C[C@H](NS(=O)(=O)c2cccc(C(F)(F)F)c2)C(=O)O)ccc1OCCCNc1ccccn1`, the IC50 in test [1] is 36 nM; on Integrin alpha-V/beta-3, 1.2 nM. In addition, in the test listed under Homo sapiens, the Ratio IC50 turned out to be 30.

`N=C(N)NCCC[C@H](NC(=O)CN)C(=O)NCC(=O)N[C@@H](CC(=O)O)C(=O)N[C@@H](CO)C(=O)O`: in the test with HOP, the outcome was Active.

Regarding `Cc1cccc(NCCCCOc2ccc(C[C@H](NS(=O)(=O)c3cccc(C(F)(F)F)c3)C(=O)O)cc2N)n1`, the IC50 in test [1] is 121 nM; at Integrin alpha-V/beta-3, 1.7 nM. In the test listed under Homo sapiens, the Ratio IC50 stood at 71.

Regarding `Nc1cc(C[C@H](NS(=O)(=O)c2cccc(C(F)(F)F)c2)C(=O)O)ccc1OCCCc1ccc2c(n1)NCCC2`, the results for the IC50 (in test [1]; at Integrin alpha-V/beta-3) were 141 nM and 0.1 nM, respectively. For the same compound, the Ratio IC50 in the test listed under Homo sapiens came out at 1410.

For the compound `Nc1cc(C[C@H](NS(=O)(=O)c2cccc(C(F)(F)F)c2)C(=O)O)ccc1OCCCCN=C1NCCCN1`, the IC50 in test [1] is 101 nM; on Integrin alpha-V/beta-3, 0.8 nM.

`Nc1cc(C[C@H](NS(=O)(=O)c2cccc(C(F)(F)F)c2)C(=O)O)ccc1OCCCCNC1=NCCCN1`: the Ratio IC50 in the test filed under Homo sapiens worked out at 126.

Take `Nc1cc(C[C@H](NS(=O)(=O)c2cccc(C(F)(F)F)c2)C(=O)O)ccc1OCCCN=C1NCCCN1`: the figures for the IC50 (in test [1]; on Integrin alpha-V/beta-3) were 21.3 nM and 3.9 nM, respectively.
